Results collected from several papers.
Lines come from different studies, so protocols differ.
Target: Receptor tyrosine-protein kinase erbB-2 (ERBB2, Homo sapiens, UniProt P04626)

For `C=CC(=O)N1CCC[C@@H](n2nc(-c3ccc(Oc4ccccc4)cc3)c3c(N)ncnc32)C1`, the inhibition was 100% (enzyme activity, inhibitor; 1 µM).
With `COc1ccc2oc(-c3ccc4nc(N)oc4c3)c/c(=N\c3ccccc3NC(=O)CCN)c2c1` the remaining binding was 104% (binding; 1 µM).
`C[C@H]1CC[C@H](n2c3cnccc3c3cnc(Nc4ccc5c(n4)CCN(C(=O)CO)C5)nc32)CC1` has a remaining binding of 100% (binding, competition with immobilised ligand; 1 µM).
With `N#Cc1ccc(NC(=O)Nc2ccccc2)cc1` the remaining binding was 100% (cell-free assay, competition with immobilised ligand; 25 µM).
For `CO[C@@H]1[C@H](N(C)C(=O)c2ccccc2)C[C@H]2O[C@]1(C)n1c3ccccc3c3c4c(c5c6ccccc6n2c5c31)C(=O)NC4`, the inhibition was 0% (enzyme activity, inhibitor; 1 µM).
The remaining binding of `CCCCC(=O)Nc1ccc(-c2ccc3ncn(CCC)c(=O)c3c2)cn1` is reported as 97% (binding, competition with immobilised ligand; 0.5 µM).
`Cc1ccc(NC(=O)c2ccnc(C(F)(F)F)c2)cc1-c1cc(OCCO)nc(N2CCOCC2)c1` gave a remaining binding of 72% (binding, competition with immobilised ligand; 1 µM).
With `C1=C/COCc2cc(ccc2OCCN2CCCC2)Nc2nccc(n2)-c2cccc(c2)COC/1` the remaining binding was 100% (binding; 0.1 µM).
`COc1c(Cl)cccc1Nc1c(-c2ccncc2OC[C@@H]2COCCO2)[nH]c2c1C(=O)NCC2` gave an inhibition of over 80% (enzyme activity, inhibitor, radiometric; 1 µM).
With `C#Cc1cnc(Nc2ccnc(CO)c2)nc1Nc1ccccc1S(C)(=O)=NC#N` (stereo not shown) the remaining signal was 86% (cell-free assay; 1 µM).
